From ChEMBL document CHEMBL3616379, “From carbohydrates to drug-like fragments: Rational development of novel α-amylase inhibitors” (Bioorg Med Chem, 2015)
pIC50, pKi: −log10 of the molar value. One block for each molecule: values may come before it. Activity calls are given as the source filed them. The rule behind the calls is not given here.

Key:
Alpha-amylase 1A = molecular target: T1, Alpha-amylase 1A (Homo sapiens, UniProt P0DUB6); test: Inhibition of human salivary alpha-amylase using GalG2CNP as substrate by UV-Vis spectrophotometric analysis; details: for pIC50: read-out: IC50
T1 sequence (P0DUB6 whole entry): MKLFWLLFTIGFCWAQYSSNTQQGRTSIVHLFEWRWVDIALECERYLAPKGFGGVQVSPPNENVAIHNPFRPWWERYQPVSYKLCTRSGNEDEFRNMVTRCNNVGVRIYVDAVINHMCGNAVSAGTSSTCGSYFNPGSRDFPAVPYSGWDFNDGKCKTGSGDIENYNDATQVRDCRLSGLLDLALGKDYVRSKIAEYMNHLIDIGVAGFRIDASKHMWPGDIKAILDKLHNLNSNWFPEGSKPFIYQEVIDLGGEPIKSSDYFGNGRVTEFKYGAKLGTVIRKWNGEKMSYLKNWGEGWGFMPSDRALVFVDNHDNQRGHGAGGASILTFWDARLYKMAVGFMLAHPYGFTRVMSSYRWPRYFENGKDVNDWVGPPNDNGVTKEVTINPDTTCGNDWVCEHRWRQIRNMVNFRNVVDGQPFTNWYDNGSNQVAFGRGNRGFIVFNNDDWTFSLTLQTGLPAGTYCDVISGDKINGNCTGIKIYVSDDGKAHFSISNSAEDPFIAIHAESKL

Pancreatic alpha-amylase = molecular target: T2, Pancreatic alpha-amylase (Homo sapiens, UniProt P04746); test: Inhibition of human pancreatic alpha-amylase expressed in Pichia pastoris using amylase as substrate preincubated with substrate for 10 mins followed by protein addition measured every 5 mins by Dixon plot analysis
T2 sequence (P04746 whole entry): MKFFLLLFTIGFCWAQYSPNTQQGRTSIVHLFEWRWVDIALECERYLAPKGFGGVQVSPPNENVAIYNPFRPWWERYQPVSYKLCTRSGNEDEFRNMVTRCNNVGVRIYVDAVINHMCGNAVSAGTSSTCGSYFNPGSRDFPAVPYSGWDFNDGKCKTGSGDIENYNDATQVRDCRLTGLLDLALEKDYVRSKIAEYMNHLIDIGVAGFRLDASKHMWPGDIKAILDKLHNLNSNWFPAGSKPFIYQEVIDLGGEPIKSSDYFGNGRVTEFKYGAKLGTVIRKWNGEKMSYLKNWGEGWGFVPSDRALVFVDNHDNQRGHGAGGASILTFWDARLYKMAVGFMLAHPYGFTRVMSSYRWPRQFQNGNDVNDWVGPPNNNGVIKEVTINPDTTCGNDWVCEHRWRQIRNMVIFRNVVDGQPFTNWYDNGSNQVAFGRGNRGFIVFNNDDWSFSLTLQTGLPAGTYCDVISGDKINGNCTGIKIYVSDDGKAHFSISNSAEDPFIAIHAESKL

Alpha amylase = molecular target: T3, Alpha amylase (Homo sapiens, UniProt P0DUB6); test: (§1) Inhibition of alpha-amylase (unknown origin) relative to control
T3 sequence (P0DUB6 whole entry): T1 sequence (P0DUB6 whole entry)

[1] = molecular target: T4, Alpha-amylase 1A (Homo sapiens) (UniProt P0DUB6); test: Potency index, ratio of BAS 04880564 IC50 to compound IC50 for human salivary alpha-amylase
T4 sequence (whole entry): T1 sequence (P0DUB6 whole entry)

[2] = molecular target: Alpha amylase (Homo sapiens) (UniProt P0DUB6); test: as §1; design: concentration or dose not given beside the values; details: concentration not given here
[3] = molecular target: T4, Alpha-amylase 1A (Homo sapiens); test: Competitive inhibition of human salivary alpha-amylase using GalG2CNP as substrate by Lineweaver-Burk plot analysis
Outline: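 Inhibition mode assigned from Lineweaver-Burk plots. Human salivary α-amylase (2 nM) started reactions containing GalG2CNP (0.75–4 mM) and inhibitor in DMSO, in 50 mM MES pH 6.0 with 5 mM Ca(OAc)2, 51.5 mM NaCl, 152 mM NaN3 at 37°C. Rates from continuous 400 nm absorbance of released CNP.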

Compound: COc1cccc(C2NC(c3cccc(OC)c3O)C([N+](=O)[O-])C(C)(C)C2[N+](=O)[O-])c1O (stereo not drawn)
- pIC50 (Alpha-amylase 1A): 3.52

Compound: C[C@H]1O[C@H](O[C@H]2[C@H](O)[C@@H](O)[C@@H](O[C@H]3[C@H](O)[C@@H](O)[C@@H](O[C@H]4[C@H](O)[C@@H](O)[C@@H](O[C@H]5[C@H](O)[C@@H](O)[C@@H](O)O[C@@H]5CO)O[C@@H]4CO)O[C@@H]3CO)O[C@@H]2CO)[C@H](O)[C@@H](O)[C@@H]1N[C@H]1C=C(CO)[C@@H](O[C@H]2O[C@H](CO)[C@@H](O[C@H]3O[C@H](C)[C@@H](N[C@H]4C=C(CO)[C@@H](O[C@H]5O[C@H](CO)[C@@H](O[C@H]6O[C@H](C)[C@@H](N[C@H]7C=C(CO)[C@@H](O)[C@H](O)[C@H]7O)[C@H](O)[C@H]6O)[C@H](O)[C@H]5O)[C@H](O)[C@H]4O)[C@H](O)[C@H]3O)[C@H](O)[C@H]2O)[C@H](O)[C@H]1O
- pKi (Pancreatic alpha-amylase): 7.84

Compound: O=c1ccc2cc(O[C@@H]3O[C@H](CO)[C@@H](O)[C@H](O)[C@H]3O)c(O)cc2o1 [ESCULIN]
- IC50 (Alpha amylase): 1670 µM

Compound: COc1cc(/C=C/C(=O)O)ccc1O [FERULATE]
- IC50 (Alpha amylase): > 5000 µM

Compound: Oc1cc(O)c2cc(O)c(-c3ccc(O)c(O)c3)[o+]c2c1
- inhibition [2]: 12%

Compound: O=c1cc(-c2ccc(O)c(O)c2)oc2cc(O[C@@H]3O[C@H](CO)[C@@H](O)[C@H](O)[C@H]3O)cc(O)c12 [GALUTEOLIN]
- IC50 (Alpha amylase): 280 µM

Compound: O=C(O)c1cccc(O)c1O [2,3-DIHYDROXYBENZOIC ACID]
- IC50 (Alpha amylase): > 7000 µM

Compound: O=C(/C=C/c1ccc(O)c(O)c1)O[C@H](Cc1ccc(O)c(O)c1)C(=O)O [ROSMARINIC ACID]
- IC50 (Alpha amylase): 1400 µM

Compound: COc1cc(/C=C/C(=O)O)cc(OC)c1O [SINAPINATE]
- IC50 (Alpha amylase): > 6500 µM

Compound: O=C(O)CCc1ccc(O)c(O)c1 [DIHYDROCAFFEIC ACID]
- IC50 (Alpha amylase): > 14000 µM

Compound: Cc1ccc(O)c(Cc2cc(C)cc(Cc3cc(C)ccc3O)c2O)c1
- pIC50 (Alpha-amylase 1A): 3.70
- Inhibition mode [3]: Active

Compound: COc1ccc(CCC(=O)O)cc1OC
- IC50 (Alpha amylase): > 12000 µM

Compound: C[C@@H]1O[C@@H](OC[C@H]2O[C@@H](Oc3c(-c4ccc(O)c(O)c4)oc4cc(O)cc(O)c4c3=O)[C@H](O)[C@@H](O)[C@@H]2O)[C@H](O)[C@H](O)[C@H]1O
- inhibition [2]: 20.1%

Compound: CC1OC(OC2C(CO)OC(OC3C(CO)OC(O)C(O)C3O)C(O)C2O)C(O)C(O)C1NC1C=C(CO)C(OC2OC(CO)C(OC3OC(CO)C(O)C(O)C3O)C(O)C2O)C(O)C1O (stereo not drawn)
- pKi (Pancreatic alpha-amylase): 5.90

Compound: C[C@@H]1O[C@@H](O[C@H]2[C@H](Oc3cc(O)c4c(c3)O[C@H](c3ccc(O)cc3)CC4=O)O[C@H](CO)[C@@H](O)[C@@H]2O)[C@H](O)[C@H](O)[C@H]1O
- inhibition [2]: 0%

Compound: O=C(O)c1ccc(O)c(O)c1 [PROTOCATECHUIC ACID]
- IC50 (Alpha amylase): > 10000 µM

Compound: O=C(/C=C/c1ccc(O)c(O)c1)O[C@@H]1C[C@](O)(C(=O)O)C[C@@H](OC(=O)/C=C/c2ccc(O)c(O)c2)[C@H]1O
- IC50 (Alpha amylase): 390 µM

Compound: O=c1ccc2cc(O)c(O)cc2o1
- inhibition [2]: 17.4%

Compound: O=c1c(O[C@@H]2O[C@H](CO)[C@@H](O)[C@H](O)[C@H]2O)c(-c2ccc(O)c(O)c2)oc2cc(O)cc(O)c12
- inhibition [2]: 12.2%

Compound: O=C(O)/C=C/c1ccc(O)c(O)c1 [CAFFEIC ACID]
- IC50 (Alpha amylase): 4800 µM

Compound: CCc1cc(-c2n[nH]c(C(=O)O)c2-c2ccc3c(c2)OCO3)c(O)cc1O
- pIC50 (Alpha-amylase 1A): 2.40

Compound: O=C(/C=C/c1ccc(O)c(O)c1)O[C@@H]1C[C@@](OC(=O)/C=C/c2ccc(O)c(O)c2)(C(=O)O)C[C@@H](O)[C@@H]1O [CYNARIN]
- IC50 (Alpha amylase): > 2000 µM

Compound: C[C@@H]1O[C@@H](Oc2c(-c3ccc(O)c(O)c3)oc3cc(O)cc(O)c3c2=O)[C@H](O)[C@H](O)[C@H]1O
- inhibition [2]: 37.6%

Compound: O=C(O)[C@]1(O)C[C@@H](O)[C@@H](O)[C@H](O)C1 [QUINIC ACID]
- IC50 (Alpha amylase): 13000 µM

Compound: C[C@H]1O[C@H](O[C@H]2[C@H](O)[C@@H](O)[C@@H](O[C@H]3[C@H](O)[C@@H](O)[C@@H](O[C@H]4[C@H](O)[C@@H](O)[C@@H](O[C@H]5[C@H](O)[C@@H](O)[C@@H](O)O[C@@H]5CO)O[C@@H]4CO)O[C@@H]3CO)O[C@@H]2CO)[C@H](O)[C@@H](O)[C@@H]1N[C@H]1C=C(CO)[C@@H](O[C@H]2O[C@H](CO)[C@@H](O[C@H]3O[C@H](C)[C@@H](N[C@H]4C=C(CO)[C@@H](O[C@H]5O[C@H](CO)[C@@H](O[C@H]6O[C@H](C)[C@@H](N[C@H]7C=C(CO)[C@@H](O[C@H]8O[C@H](CO)[C@@H](O[C@H]9O[C@H](C)[C@@H](N[C@H]%10C=C(CO)[C@@H](O)[C@H](O)[C@H]%10O)[C@H](O)[C@H]9O)[C@H](O)[C@H]8O)[C@H](O)[C@H]7O)[C@H](O)[C@H]6O)[C@H](O)[C@H]5O)[C@H](O)[C@H]4O)[C@H](O)[C@H]3O)[C@H](O)[C@H]2O)[C@H](O)[C@H]1O
- pKi (Pancreatic alpha-amylase): 7.38

Compound: OC[C@H]1O[C@@H](Oc2ccc(O)cc2)[C@H](O)[C@@H](O)[C@@H]1O
- inhibition [2]: 30%

Compound: COc1cc2ccc(=O)oc2cc1O [SCOPOLETIN]
- IC50 (Alpha amylase): 1300 µM

Compound: O=C1C[C@@H](c2ccc(O)cc2)Oc2cc(O)cc(O)c21 [NARINGENIN]
- IC50 (Alpha amylase): 1800 µM

The remaining lines, values ahead:

- pIC50 (Alpha-amylase 1A): 3.17
Compound: O=C(O)c1ccc(Nc2nc(-c3ccc(O)cc3O)cs2)cc1

- pIC50 (Alpha-amylase 1A): 4.40
- Ratio IC50 [1]: 3.45
Compound: COc1ccc(Nc2nc(-c3ccccc3O)cs2)cc1

- pIC50 (Alpha-amylase 1A): 3.15
Compound: CC(=O)N1CCN(C2=NC(=O)/C(=C\c3ccccc3O)S2)CC1

- IC50 (Alpha amylase): 3500 µM
Compound: Oc1cc(O)c2c(c1)O[C@H](c1ccc(O)c(O)c1)[C@H](O)C2 [(-)-EPICATECHIN]

- inhibition [2]: 12.4%
Compound: O=c1cc(-c2ccc(O)cc2)oc2cc(O)cc(O)c12

- inhibition [2]: 5%
Compound: O=c1cc(-c2ccccc2)oc2cc(O)cc(O)c12

- inhibition [2]: 16%
Compound: Oc1cc(O)c2c(c1)O[C@@H](c1ccc(O)c(O)c1)[C@H](O)C2

- pIC50 (Alpha-amylase 1A): 2.89
Compound: Oc1ccc(Nc2nc(-c3ccccc3)cs2)cc1

- pIC50 (Alpha-amylase 1A): 3.00
Compound: CC(O)CNCCNCc1ccc(-c2ccccc2F)o1 (stereo not drawn)

- pIC50 (Alpha-amylase 1A): 2.40
Compound: Cc1[nH]nc(-c2ccc(O)cc2O)c1Oc1ccc(C(=O)O)cc1

- pIC50 (Alpha-amylase 1A): 3.07
Compound: C/C(=N\NC(=O)CCC(=O)Nc1ccccc1C)c1ccc(O)cc1O

- pIC50 (Alpha-amylase 1A): 4.30
- Ratio IC50 [1]: 2.76
- Inhibition mode [3]: Active
Compound: O=C1S/C(=C\c2cc(Cl)ccc2O)C(=O)N1Cc1cccc([N+](=O)[O-])c1

- pIC50 (Alpha-amylase 1A): 3.57
- Ratio IC50 [1]: 0.51
Compound: Nc1ccc(Nc2nc(-c3ccc(Cl)cc3Cl)cs2)cc1

- pIC50 (Alpha-amylase 1A): 3.86
- Inhibition mode [3]: Active
Compound: Oc1ccc(Nc2nc(-c3ccc(O)cc3O)cs2)cc1

- IC50 (Alpha-amylase 1A): ND(Insoluble)
Compound: Cc1cc(C=O)c(O)c(/C=N/N=C(/N/N=C/c2cc(C)cc(C=O)c2O)SCc2ccccc2)c1

- pIC50 (Alpha-amylase 1A): 3.59
- Ratio IC50 [1]: 0.53
Compound: COc1cc(Br)cc(/C=C2/SC(Nc3cccc(C(=O)O)c3)=NC2=O)c1O

- pIC50 (Alpha-amylase 1A): 4.21
- Ratio IC50 [1]: 2.22
Compound: O=C(O)c1cccc(N2C(=O)/C(=C/c3ccccc3O)SC2=S)c1

- pIC50 (Alpha-amylase 1A): 3.19
Compound: O=C(O)c1ccc(Nc2nc(-c3ccc(O)cc3O)cs2)cc1O

- pIC50 (Alpha-amylase 1A): 3.31
Compound: Oc1ccc(Nc2nc(-c3ccc(O)cc3)cs2)cc1

- pIC50 (Alpha-amylase 1A): 2.98
Compound: Oc1ccc(Nc2nc(-c3ccc(Cl)cc3)cs2)cc1

- pIC50 (Alpha-amylase 1A): 3.13
Compound: Cc1ccc(-c2csc(Nc3ccc(O)cc3)n2)cc1

- pIC50 (Alpha-amylase 1A): 3.48
Compound: COc1cccc(NC(=N)Nc2nc(O)cc(CSc3ccccn3)n2)c1
